Assay results gathered from unrelated publications.
Compare with care: the assays were run in different laboratories.
Target: Serine/threonine-protein kinase MARK1 (MARK1, Homo sapiens, UniProt Q9P0L2)

| Structure (SMILES) | read-out | mode | technique | tested at | measurement | result |
| --- | --- | --- | --- | --- | --- | --- |
| C#Cc1cc(-c2cc(Nc3nc(N[C@@H](C)c4ccc(F)cn4)ncc3Cl)n[nH]2)ccc1C=O | enzyme activity | inhibitor |  | 0.2 µM | inhibition | 8.26% |
| C[C@H]1CC[C@H](n2c3cnccc3c3cnc(Nc4ccc5c(n4)CCN(C(=O)CO)C5)nc32)CC1 | cell-free assay |  |  | 1 µM | remaining signal | 66% |
| C1=C/COCc2cc(ccc2OCCN2CCCC2)Nc2nccc(n2)-c2cccc(c2)COC/1 | binding |  |  | 0.1 µM | remaining binding | 100% |
| CO[C@@H]1[C@H](N(C)C(=O)c2ccccc2)C[C@H]2O[C@]1(C)n1c3ccccc3c3c4c(c5c6ccccc6n2c5c31)C(=O)NC4 | enzyme activity | inhibitor |  | 1 µM | inhibition | 96% |
| COc1ccc2oc(-c3ccc4nc(N)oc4c3)c/c(=N\c3ccccc3NC(=O)CCN)c2c1 | binding |  |  | 1 µM | remaining binding | 103% |
| CCCCC(=O)Nc1ccc(-c2ccc3ncn(CCC)c(=O)c3c2)cn1 | binding |  | competition with immobilised ligand | 0.5 µM | remaining binding | 81% |
| Cc1ccc(NC(=O)c2ccnc(C(F)(F)F)c2)cc1-c1cc(OCCO)nc(N2CCOCC2)c1 | binding |  |  | 1 µM | remaining binding | 100% |
| CC#CC(=O)N1CCC[C@H]1c1nc(-c2ccc(C(=O)Nc3ccccn3)cc2)c2c(N)nccn12 | enzyme activity | inhibitor |  | 1 µM | inhibition | 10% |
